Source: ChEMBL document CHEMBL1141586, “Design and optimization of imidazole derivatives as potent CXCR3 antagonists” (Bioorg Med Chem Lett, 2008)
Converted amounts (≈) assume the structure as drawn.

Key:
[1] = system: Liver microsomes; experiment: Metabolic stability in human liver microsomes assessed as decrease in glutathione conjugate formation; assay type: ADME, Microsome; design: scale not given: the % may be the effect or the level left
[2] = molecular target: T1, C-X-C chemokine receptor type 3 (Homo sapiens) (UniProt P49682); experiment: Antagonist activity at human CXCR3 receptor assessed as ITAC-induced cellular migration in PBMC in presence of plasma; assay type: functional
T1 sequence (whole entry): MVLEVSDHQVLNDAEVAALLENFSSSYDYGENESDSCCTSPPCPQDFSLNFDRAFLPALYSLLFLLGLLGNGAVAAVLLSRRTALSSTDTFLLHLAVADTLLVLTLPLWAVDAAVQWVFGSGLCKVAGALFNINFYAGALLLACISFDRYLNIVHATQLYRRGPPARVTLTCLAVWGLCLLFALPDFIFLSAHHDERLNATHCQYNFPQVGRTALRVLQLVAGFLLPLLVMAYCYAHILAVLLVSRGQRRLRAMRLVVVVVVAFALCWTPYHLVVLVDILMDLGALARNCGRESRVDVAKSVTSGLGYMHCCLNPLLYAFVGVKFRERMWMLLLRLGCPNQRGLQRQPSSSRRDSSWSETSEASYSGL

[3] = molecular target: T2, C-X-C chemokine receptor type 3 (Homo sapiens, UniProt P49682); experiment: Displacement of [125I]IP10 from human recombinant CXCR3 receptor expressed in IL2-activated human PBMC in presence of plasma
T2 sequence (P49682 whole entry): T1 sequence (whole entry)
Method in brief: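 PBMC were activated for 14 days with anti-CD3 mAb and recombinant human IL-2, then co-incubated with antagonist and recombinant human 125I-IP10 for 2 h at room temperature in EDTA-anticoagulated human plasma (from frozen stocks). Cells were filter-harvested and bound radioactivity counted by scintillation. IC50 is the mean of three experiments.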

[4] = molecular target: T2, C-X-C chemokine receptor type 3; experiment: Displacement of [125I]IP10 from human recombinant CXCR3 receptor expressed in IL2-activated human PBMC
[5] = AUC in rat at 2 mg/kg, po; assay type: ADME, organism-based; design: dose 2 mg/kg, route oral; conditions: plasma
[6] = Oral bioavailability in rat at 2 mg/kg; assay type: ADME, organism-based; conditions: in vivo
[7] = Mean residence time in rat at 0.5 mg/kg, iv; assay type: ADME, organism-based; design: dose 0.5 mg/kg, route intravenous; conditions: in vivo
Method in brief: (§1)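 Rats given a single intravenous dose of 0.5 mg/kg; clearance, AUC and mean residence time derived from plasma exposure; n = 2 animals.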

[8] = system: Rattus norvegicus; experiment: AUC in rat at 0.5 mg/kg, iv; assay type: ADME, organism-based, Plasma; design: dose 0.5 mg/kg, route intravenous; conditions: in vivo; method in brief: as §1
[9] = system: Rattus norvegicus; experiment: Clearance in rat at 0.5 mg/kg, iv; assay type: ADME, organism-based; design: dose 0.5 mg/kg, route intravenous; conditions: in vivo; method in brief: as §1
[10] = Mean residence time in rat at 2 mg/kg, po; assay type: ADME, organism-based; design: dose 2 mg/kg, route oral; conditions: in vivo
[11] = Solubility at pH 7.4; assay type: physicochemical; conditions: buffer
Method in brief: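 10 mM DMSO stock added to pH 7.4 assay buffer, final DMSO about 1%. Compound concentration in the supernatant is measured.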

[12] = Membrane permeability by PAMPA assay; assay type: ADME; conditions: read-out: permeability
Method in brief: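 PAMPA: passive permeation across an artificial phospholipid bilayer membrane; result expressed in 10^-6 cm/s.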

| Activity [2] [nM] | IC50 [3] [nM] | IC50 [4] [nM] | Structure (SMILES) | also measured |
| --- | --- | --- | --- | --- |
| 29 | 16 | 3.2 | CCc1c(C2CC2)nc([C@@H](C)N(CCS(=O)(=O)CC)C(=O)Cc2ccc(F)c(C(F)(F)F)c2)n1-c1ccc(C#N)cc1 | Activity [1]: 14% |
| 33 | 43 | 4 | CCS(=O)(=O)CCN(C(=O)Cc1ccc(F)c(C(F)(F)F)c1)[C@H](C)c1nc(-c2ccccn2)cn1-c1ccc(C#N)cc1 |  |
| 268 | 45 | 19 | CCS(=O)(=O)CCN(C(=O)Cc1ccc(F)c(C(F)(F)F)c1)[C@H](C)c1nc(C2CC2)c(C(F)(F)F)n1-c1ccc(C#N)cc1 | Activity [1]: 0% |
|  | 129 | 35 | CCOc1ccc(-n2cc(-c3ccccc3)nc2[C@@H](C)N(Cc2ccncc2)C(=O)Cc2ccc(F)c(C(F)(F)F)c2)cc1 |  |
|  | 4.5 | 0.4 | CCOc1ccc(-n2cc(-c3ccccc3)nc2[C@@H](C)N(CCS(=O)(=O)CC)C(=O)Cc2ccc(F)c(C(F)(F)F)c2)cc1 |  |
|  | 47 | 5 | CCOc1ccc(-n2cc(-c3ccccc3)nc2[C@@H](C)N(CCS(=O)(=O)CC)C(=O)Cn2nnc(-c3ccc(F)cc3)n2)cc1 |  |
|  | 1120 | 40 | CCOc1ccc(-n2cc(-c3ccccc3)nc2[C@@H](C)N(CCS(=O)(=O)CC)C(=O)Cn2ccc(C(F)(F)F)n2)cc1 |  |
|  | 19 | 2.1 | CCOc1ccc(-n2cc(-c3ccccc3)nc2[C@@H](C)N(CCS(=O)(=O)CC)C(=O)Cn2nnc(-c3ccc(C(F)(F)F)cc3)n2)cc1 |  |
|  | 10000 | 752 | CCS(=O)(=O)CCN(C(=O)Cc1ccc(F)c(C(F)(F)F)c1)[C@H](C)c1nc(C2CC2)c(-c2ccccc2)n1-c1ccc(C#N)cc1 |  |
| 113 | 33 | 10 | CCS(=O)(=O)CCN(C(=O)Cc1ccc(F)c(C(F)(F)F)c1)[C@H](C)c1nc(C2CC2)c(CO)n1-c1ccc(C#N)cc1 | Activity [1]: 1% |
|  | 31 | 6.4 | CCOc1ccc(-n2cc(-c3ccccc3)nc2[C@@H](C)N(C[C@@H]2CCCN2C)C(=O)Cc2ccc(F)c(C(F)(F)F)c2)cc1 |  |
| 20 | 18 | 12 | CCS(=O)(=O)CCN(C(=O)Cc1ccc(F)c(C(F)(F)F)c1)[C@H](C)c1nc(C2CC2)c(C(F)F)n1-c1ccc(C#N)cc1 | AUC [5]: 456 ng·h/mL; Activity [1]: 0%; bioavailability [6]: 48%; MRT [7]: 0.9 h; AUC [8]: 237 ng·h/mL; CL [9]: 36.7 mL/min/kg; MRT [10]: 2.4 h |
|  | 276 | 72 | CCS(=O)(=O)CCN(C(=O)Cc1ccc(F)c(C(F)(F)F)c1)[C@H](C)c1nc(C2CC2)c(C#N)n1-c1ccc(C#N)cc1 | Activity [1]: 0% |
|  | 1180 | 80 | CCOc1ccc(-n2cc(-c3ccccc3)nc2[C@@H](C)N(Cc2ccccn2)C(=O)Cc2ccc(F)c(C(F)(F)F)c2)cc1 |  |
| 10 | 14 | 0.7 | CCS(=O)(=O)CCN(C(=O)Cc1ccc(F)c(C(F)(F)F)c1)[C@H](C)c1nc(-c2ccccc2)cn1-c1ccc(C#N)cc1 | AUC [5]: 11 ng·h/mL; bioavailability [6]: 3%; solubility [11]: 0.5 µg/mL (≈ 0.816 µM); MRT [7]: 0.3 h; Papp [12]: 0.9 ×10⁻⁶ cm/s; AUC [8]: 92 ng·h/mL; CL [9]: 91.7 mL/min/kg; MRT [10]: 0.9 h |
|  | 24 | 4.8 | CCOc1ccc(-n2cc(-c3ccccc3)nc2[C@@H](C)N(CCS(=O)(=O)CC)C(=O)Cn2cnc(-c3ccccc3)c2)cc1 |  |
|  | 202 | 11 | CCOCCN(C(=O)Cc1ccc(F)c(C(F)(F)F)c1)[C@H](C)c1nc(-c2ccccc2)cn1-c1ccc(OCC)cc1 |  |

| Activity [2] [nM] | IC50 [3] [nM] | IC50 [4] [nM] | Structure (SMILES) | also measured |
| --- | --- | --- | --- | --- |
|  | 45 | 7.1 | CCOc1ccc(-n2cc(-c3ccccc3)nc2[C@@H](C)N(CCS(=O)(=O)CC)C(=O)Cc2ccc(OC(F)(F)F)cc2)cc1 |  |
| 91 | 29 | 2.3 | CCS(=O)(=O)CCN(C(=O)Cc1ccc(F)c(C(F)(F)F)c1)[C@H](C)c1nc(-c2cccnc2)cn1-c1ccc(C#N)cc1 |  |
|  | 69 | 9.4 | CCOc1ccc(-n2cc(-c3ccccc3)nc2[C@@H](C)N(CCS(=O)(=O)CC)C(=O)Cn2nnc(-c3ccccc3)n2)cc1 |  |
| 53 | 37 | 6.6 | CCS(=O)(=O)CCN(C(=O)Cc1ccc(F)c(C(F)(F)F)c1)[C@H](C)c1nc(C2CC2)cn1-c1ccc(C#N)cc1 | AUC [5]: 95 ng·h/mL; Activity [1]: 44%; bioavailability [6]: 16%; solubility [11]: 32 µg/mL (≈ 55.5 µM); MRT [7]: 1 h; Papp [12]: 5.1 ×10⁻⁶ cm/s; AUC [8]: 149 ng·h/mL; CL [9]: 55 mL/min/kg; MRT [10]: 2.4 h |
|  |  | 1800 | CCOc1ccc(-n2ccnc2[C@@H](C)N(Cc2cccnc2)C(=O)Cc2ccc(F)c(C(F)(F)F)c2)cc1 |  |
|  | 18 | 2.4 | CCOc1ccc(-n2cc(-c3ccccc3)nc2[C@@H](C)N(CCCS(=O)(=O)CC)C(=O)Cc2ccc(F)c(C(F)(F)F)c2)cc1 |  |
|  | 1660 | 44 | CCOc1ccc(-n2cc(-c3ccccc3)nc2[C@@H](C)N(CCS(=O)(=O)CC)C(=O)Cn2nnc(C3CC3)n2)cc1 |  |
|  | 36 | 46 | CCOc1ccc(-n2cc(-c3ccccc3)nc2[C@@H](C)N(C[C@H]2CCCN2)C(=O)Cc2ccc(F)c(C(F)(F)F)c2)cc1 |  |
|  | 81 | 14 | CCOc1ccc(-n2cc(-c3ccccc3)nc2[C@@H](C)N(C[C@H]2CCCN2C)C(=O)Cc2ccc(F)c(C(F)(F)F)c2)cc1 |  |
|  | 49 | 5.6 | CCOc1ccc(-n2cc(-c3ccccc3)nc2[C@@H](C)N(CCS(=O)(=O)CC)C(=O)Cn2cc(-c3ccccc3)nn2)cc1 |  |
|  | 91 | 11 | CCOc1ccc(-n2cc(-c3ccccc3)nc2[C@@H](C)N(Cc2cccnc2)C(=O)Cc2ccc(F)c(C(F)(F)F)c2)cc1 |  |
| 119 | 28 | 8 | CCS(=O)(=O)CCN(C(=O)Cc1ccc(F)c(C(F)(F)F)c1)[C@H](C)c1nc(C2CC2)c(CF)n1-c1ccc(C#N)cc1 |  |
|  | 20 | 11 | CCOc1ccc(-n2cc(-c3ccccc3)nc2[C@@H](C)N(C[C@@H]2CCCN2)C(=O)Cc2ccc(F)c(C(F)(F)F)c2)cc1 |  |
| 100 | 21 | 2.5 | CCS(=O)(=O)CCN(C(=O)Cc1ccc(F)c(C(F)(F)F)c1)[C@H](C)c1nc(C(C)(C)C)cn1-c1ccc(C#N)cc1 |  |
| 45 | 22 | 3.8 | C=Cc1c(C2CC2)nc([C@@H](C)N(CCS(=O)(=O)CC)C(=O)Cc2ccc(F)c(C(F)(F)F)c2)n1-c1ccc(C#N)cc1 | Activity [1]: 8% |
| 80 | 24 | 7.8 | CCS(=O)(=O)CCN(C(=O)Cc1ccc(F)c(C(F)(F)F)c1)[C@H](C)c1nc(C2CC2)c(Cl)n1-c1ccc(C#N)cc1 | AUC [5]: 225 ng·h/mL; Activity [1]: 0%; bioavailability [6]: 26%; MRT [7]: 1.3 h; AUC [8]: 219; CL [9]: 38.3 mL/min/kg; MRT [10]: 5.4 h |
| 54 | 19 | 2.6 | CCS(=O)(=O)CCN(C(=O)Cc1ccc(F)c(C(F)(F)F)c1)[C@H](C)c1nc(C(C)C)cn1-c1ccc(C#N)cc1 |  |
